Results reported in PubChem BioAssay AID652250 (Vanderbilt Specialized Chemistry Center, 2013).
Calls of active or inactive are those of the source.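 The calls were made as follows: active = compounds leaving under half of the peptide-driven platelet calcium rise; inactive = the rest.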

Molecular target: Proteinase-activated receptor 4 (Homo sapiens) (UniProt Q96RI0)
Assay: inhibition of PAR4-AP calcium signal – cell-based, single concentration, washed platelets, Fluo4 calcium (AID 652250)
Conditions: PAR4-AP calcium Fluo4 fluorescence; for % of max PAR4-AP calcium response: at 10 µM, hits give low values
In short: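 Assay system: Fluo4-AM-loaded washed human platelets / Quantity: 10^8 platelets/mL / Detection: fluorescence at 480/540 nm, 1 s intervals / Also added: 80 µM PAR4-AP / Benchmarks: PAR4-AP-stimulated DMSO control (100%) / Replicates: triplicate wells / Read-out: peak minus basal RFU as % of per-donor DMSO control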

Sequence of Proteinase-activated receptor 4 (Homo sapiens) (Q96RI0 whole entry, looked up): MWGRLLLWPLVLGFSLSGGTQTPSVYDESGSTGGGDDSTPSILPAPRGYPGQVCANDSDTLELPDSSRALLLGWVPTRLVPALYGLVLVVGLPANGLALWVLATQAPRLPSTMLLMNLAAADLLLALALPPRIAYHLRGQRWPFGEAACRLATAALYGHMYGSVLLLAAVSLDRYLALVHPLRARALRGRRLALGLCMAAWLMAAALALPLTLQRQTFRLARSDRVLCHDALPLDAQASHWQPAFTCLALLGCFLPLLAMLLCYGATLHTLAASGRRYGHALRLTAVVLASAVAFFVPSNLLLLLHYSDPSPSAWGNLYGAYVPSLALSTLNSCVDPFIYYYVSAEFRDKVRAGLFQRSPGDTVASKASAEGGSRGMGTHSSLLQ

Row | Compound | % of max PAR4-AP calcium response | IC50
1 | COc1cc(NC(=O)c2ccc3c(c2)c(C)c(C)n3C)cc(OC)c1 | inactive | –
2 | COc1ccc2c(c1)c(C(C)=O)c(C)n2-c1cccc(Br)c1 | inactive | –
3 | COc1ccc2c(c1)c(CC(=O)N1CCC(C(N)=O)CC1)c(C)n2C(=O)c1ccc(Cl)cc1 | inactive | –
4 | Cn1cc(CC(=O)N2CCN(c3ccc([N+](=O)[O-])cc3)CC2)c2ccccc21 | inactive | –
5 | Cc1ccc(-n2cc(-c3ccccc3)c3c(N4CCCC4)ncnc32)cc1Cl | inactive | –
6 | O=C(c1cn(CCOc2ccc3c(c2)OCO3)c2ccc(Br)cc12)C(F)(F)F | inactive | –
7 | Cc1ccc2c(c1)c(-c1ccccc1)c(-c1ccccc1)n2CC(O)CN1CCOCC1 (configuration not stated) | inactive | –
8 | CCn1ccc(C(=O)Nc2sc(C(=O)OC)c(C)c2C(=O)OC)n1 | inactive | –
9 | Cc1cccc(NC(=O)Cn2cc(C(=O)C(F)(F)F)c3ccccc32)c1 | inactive | –
10 | COc1ccc2c(c1)c(C(=O)N1CCCC1)c(C)n2Cc1ccccc1 | inactive | –
11 | CCc1cc(C(=O)Cc2cnn(-c3ccccc3)c2)c(O)cc1O | inactive | –
12 | COc1ccc(-c2cn(Cc3cccc(F)c3)c3ccccc23)cn1 | – | 3.85 µM
13 | OCCCc1cn(-c2ccccc2)c2ccccc12 | inactive | –
14 | FC(F)(F)c1cccc(-c2cn(Cc3ccccc3)c3ccccc23)c1 | inactive | –
15 | Cc1cc(OCCn2cc(C(=S)N3CCOCC3)c3ccccc32)ccc1Cl | inactive | –
16 | Clc1ccc(-n2cc(-c3ccccc3)c3c(NCc4ccc5c(c4)OCO5)ncnc32)cc1 | inactive | –
17 | CC(C)Nc1ncnc2c1c(-c1ccccc1)cn2-c1cccc(C(F)(F)F)c1 | inactive | –
18 | OCc1cn(Cc2ccc(Cl)c(Cl)c2)c2ccccc12 | inactive | –
19 | COc1ccc(-n2cc(-c3ccccc3)c3c(=O)[nH]cnc32)cc1 | inactive | –
20 | Cc1ccc2c(c1)c1c3n2CCN(C(=O)CN2CCN(C(=O)c4ccco4)CC2)C3CCC1 (configuration not stated) | inactive | –
21 | COc1cc(OC)cc(-c2cn(Cc3ccccc3)c3ccccc23)c1 | inactive | –
22 | CCn1c(COC)c(-c2ccccc2)c2cc([N+](=O)[O-])ccc21 | inactive | –
23 | CC(=O)n1cc(C2C(=O)NN=C2C)c2ccccc21 (configuration not stated) | inactive | –
24 | COc1ccc(-c2cn(Cc3cccc(Cl)c3)c3ccccc23)cn1 | – | 3.13 µM

Row | Compound | % of max PAR4-AP calcium response | IC50
25 | S=C(c1cn(Cc2ccc(Cl)cc2)c2ccccc12)N1CCCC1 | inactive | –
26 | COc1cc(Nc2ncnc3c2c(-c2ccccc2)cn3-c2ccccc2)cc(OC)c1OC | inactive | –
27 | Cc1cn(CC(=O)c2ccccc2)c2ccccc12 | inactive | –
28 | COc1ccc2c(c1)c(CC(=O)Nc1ccc(Cl)cn1)c(C)n2C(=O)c1ccc(Cl)cc1 | inactive | –
29 | O=c1c2ccccc2nc(/C=C/c2cn(Cc3ccccc3)c3ccccc23)n1CCCO | inactive | –
30 | O=C(Cn1cc(C(=O)C(F)(F)F)c2ccccc21)N1CCCC1 | inactive | –
31 | OC(CN1CCCCC1)Cn1c2c(c3ccccc31)CCCC2 (configuration not stated) | inactive | –
32 | Clc1ccc(-n2cc(-c3ccccc3)c3c(N4CCOCC4)ncnc32)cc1 | inactive | –
33 | CC(O)CNc1ncnc2c1c(-c1ccccc1)cn2-c1ccccc1 (configuration not stated) | inactive | –
34 | O=C(N/N=C/c1c[nH]c2ccccc12)c1ccn(Cc2ccc(Cl)cc2)n1 | inactive | –
35 | COc1ccc2c(c1)c(C(=O)CNc1nc(C)c(C)s1)c(C)n2C | inactive | –
36 | Cc1ccc(OCCn2cc(C(=S)N3CCOCC3)c3ccccc32)cc1 | inactive | –
37 | O=C(CCc1cn(Cc2ccccc2)c2ccccc12)NCCN1CCOCC1 | inactive | –
38 | Cc1cc(F)ncc1-c1cn(Cc2ccccc2)c2ccccc12 | inactive | –
39 | Cc1ccc(-n2cc(-c3ccccc3)c3c(NC4CCCC4)ncnc32)cc1Cl | inactive | –
40 | COc1ccc(Nc2ncnc3c2c(-c2ccccc2)cn3-c2ccc(Br)cc2)cc1OC | 38.7% | –
41 | Cn1cc(CC(=O)NCC2COc3ccccc3O2)c2ccccc21 (configuration not stated) | inactive | –
42 | CCN(CC)c1ncnc2c1c(-c1ccccc1)cn2-c1ccc(C)c(Cl)c1 | inactive | –
43 | OCCCNc1ncnc2c1c(-c1ccccc1)cn2-c1ccc(F)cc1 | inactive | –
44 | CCN(CC)CC(O)Cn1c(C)c(-c2ccccc2)c2cc([N+](=O)[O-])ccc21 (configuration not stated) | inactive | –
45 | CSc1ncnc2c1c(-c1ccccc1)cn2-c1ccc(F)cc1 | inactive | –
46 | COc1ccc2c(c1)c(C(=O)CNc1nc(C)cs1)c(C)n2C | inactive | –
47 | CN(C)c1ccc(/C=N/NC(=O)c2ccn(Cc3ccc(Cl)cc3)n2)cc1 | inactive | –
